{
  "source": "ChEMBL document CHEMBL5724801",
  "about": "“EUbOPEN Chemogenomics Library - Multiplex” (2024)",
  "system": "Fibroblast",
  "experiment": "Multiplex assay against human fibroblast",
  "format": "toxicity, cell-based",
  "procedure,_shortened": "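Live cells were stained at seeding with Hoechst33342, BioTracker Green Microtubule Cytoskeleton Dye, MitoTracker Red and Annexin V Alexa Fluor 680. Following compound addition, they were imaged on a CQ1 microscope at 37°C and 5% CO2 and gated by CellPathfinder machine learning into Hoechst high-intensity objects or normal cells, with normal cells split into healthy, pyknosed or fragmented nuclei and pyknosed cells into mitotic or apoptotic. Tubulin, mitochondrial-mass and membrane-permeability phenotypes are per cents of healthy-nucleus cells.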",
  "key": {"[1]": {"conditions": "12 h, 1 µM, compound concentration 1 uM"}, "[2]": {"conditions": "12 h, 10 µM, compound concentration 10 uM"}, "[3]": {"conditions": "24 h, 1 µM, compound concentration 1 uM"}, "[4]": {"conditions": "24 h, 10 µM, compound concentration 10 uM"}, "[5]": {"conditions": "48 h, 1 µM, compound concentration 1 uM"}, "[6]": {"conditions": "48 h, 10 µM, compound concentration 10 uM"}},
  "note": "“And” between values parts separate entries of the source, which are not always exact repeats. Equal values may be shown once.",
  "data": [
    {"smiles": "COCCNc1cc(NC(=O)N2CCCc3cc(CN4CCN(C)CC4=O)c(C=O)nc32)ncc1C#N", "note": "[FGF401]", "values": [
      {"measurement": "Population Apoptotic (%)", "setting": "[1]", "result": "10.64% and 13.95%"},
      {"measurement": "Population Fragmented Nuclei (%)", "setting": "[1]", "result": "11.5% and 4.82%"},
      {"measurement": "Population Healthy Nuclei (%)", "setting": "[1]", "result": "65% and 77.91%"},
      {"measurement": "Population Hoechst High Intensity Objects (%)", "setting": "[1]", "result": 0, "unit": "%"},
      {"measurement": "Population Membrane Permeable-Phenotype (%)", "setting": "[1]", "result": "3.85% and 1.03%"},
      {"measurement": "Population Mitochondria Different-Phenotype (%)", "setting": "[1]", "result": "6.15% and 8.25%"},
      {"measurement": "Population Mitotic Cells (%)", "setting": "[1]", "result": "89.36% and 86.05%"},
      {"measurement": "Population Normal (%)", "setting": "[1]", "result": 100, "unit": "%"},
      {"measurement": "Population Pyknosed Nuclei (%)", "setting": "[1]", "result": "23.5% and 17.27%"},
      {"measurement": "Population Tubulin-Different-Phenotype (%)", "setting": "[1]", "result": "13.08% and 10.31%"},
      {"measurement": "Total Cell Count", "setting": "[1]", "result": "200 and 249"},
      {"measurement": "Population Apoptotic (%)", "setting": "[2]", "result": "14.63% and 19.35%"},
      {"measurement": "Population Fragmented Nuclei (%)", "setting": "[2]", "result": "15.03% and 6.59%"},
      {"measurement": "Population Healthy Nuclei (%)", "setting": "[2]", "result": "58.17% and 76.37%"},
      {"measurement": "Population Hoechst High Intensity Objects (%)", "setting": "[2]", "result": 0, "unit": "%"},
      {"measurement": "Population Membrane Permeable-Phenotype (%)", "setting": "[2]", "result": "3.37% and 5.76%"},
      {"measurement": "Population Mitochondria Different-Phenotype (%)", "setting": "[2]", "result": "11.24% and 10.07%"},
      {"measurement": "Population Mitotic Cells (%)", "setting": "[2]", "result": "85.37% and 80.65%"},
      {"measurement": "Population Normal (%)", "setting": "[2]", "result": 100, "unit": "%"},
      {"measurement": "Population Pyknosed Nuclei (%)", "setting": "[2]", "result": "26.8% and 17.03%"},
      {"measurement": "Population Tubulin-Different-Phenotype (%)", "setting": "[2]", "result": "22.47% and 25.9%"},
      {"measurement": "Total Cell Count", "setting": "[2]", "result": "153 and 182"},
      {"measurement": "Population Apoptotic (%)", "setting": "[3]", "result": "11.11% and 15.38%"},
      {"measurement": "Population Fragmented Nuclei (%)", "setting": "[3]", "result": "11.01% and 5.33%"},
      {"measurement": "Population Healthy Nuclei (%)", "setting": "[3]", "result": "68.35% and 89.34%"},
      {"measurement": "Population Hoechst High Intensity Objects (%)", "setting": "[3]", "result": 0, "unit": "%"},
      {"measurement": "Population Membrane Permeable-Phenotype (%)", "setting": "[3]", "result": "7.38% and 0.46%"},
      {"measurement": "Population Mitochondria Different-Phenotype (%)", "setting": "[3]", "result": "4.7% and 6.42%"},
      {"measurement": "Population Mitotic Cells (%)", "setting": "[3]", "result": "88.89% and 84.62%"},
      {"measurement": "Population Normal (%)", "setting": "[3]", "result": 100, "unit": "%"},
      {"measurement": "Population Tubulin-Different-Phenotype (%)", "setting": "[3]", "result": "9.4% and 12.84%"},
      {"measurement": "Total Cell Count", "setting": "[3]", "result": "218 and 244"},
      {"measurement": "Population Apoptotic (%)", "setting": "[4]", "result": "8.57% and 3.23%"},
      {"measurement": "Population Fragmented Nuclei (%)", "setting": "[4]", "result": "12.26% and 4.02%"},
      {"measurement": "Population Healthy Nuclei (%)", "setting": "[4]", "result": "65.16% and 80.4%"},
      {"measurement": "Population Hoechst High Intensity Objects (%)", "setting": "[4]", "result": 0, "unit": "%"},
      {"measurement": "Population Membrane Permeable-Phenotype (%)", "setting": "[4]", "result": "8.91% and 3.75%"},
      {"measurement": "Population Mitochondria Different-Phenotype (%)", "setting": "[4]", "result": "6.93% and 8.75%"},
      {"measurement": "Population Mitotic Cells (%)", "setting": "[4]", "result": "91.43% and 96.77%"},
      {"measurement": "Population Normal (%)", "setting": "[4]", "result": 100, "unit": "%"},
      {"measurement": "Population Pyknosed Nuclei (%)", "setting": "[4]", "result": "22.58% and 15.58%"},
      {"measurement": "Population Tubulin-Different-Phenotype (%)", "setting": "[4]", "result": "17.82% and 16.88%"},
      {"measurement": "Total Cell Count", "setting": "[4]", "result": "155 and 199"},
      {"measurement": "Population Fragmented Nuclei (%)", "setting": "[5]", "result": "9.45% and 6.06%"},
      {"measurement": "Population Healthy Nuclei (%)", "setting": "[5]", "result": "81.89% and 88.26%"},
      {"measurement": "Population Hoechst High Intensity Objects (%)", "setting": "[5]", "result": 0, "unit": "%"},
      {"measurement": "Population Membrane Permeable-Phenotype (%)", "setting": "[5]", "result": "0.48% and 1.29%"},
      {"measurement": "Population Mitochondria Different-Phenotype (%)", "setting": "[5]", "result": "12.02% and 2.58%"},
      {"measurement": "Population Mitotic Cells (%)", "setting": "[5]", "result": "63.64% and 93.33%"},
      {"measurement": "Population Normal (%)", "setting": "[5]", "result": 100, "unit": "%"},
      {"measurement": "Population Pyknosed Nuclei (%)", "setting": "[5]", "result": "8.66% and 5.68%"},
      {"measurement": "Population Tubulin-Different-Phenotype (%)", "setting": "[5]", "result": "2.88% and 11.59%"},
      {"measurement": "Total Cell Count", "setting": "[5]", "result": "254 and 264"},
      {"measurement": "Population Apoptotic (%)", "setting": "[6]", "result": "27.27% and 18.18%"},
      {"measurement": "Population Fragmented Nuclei (%)", "setting": "[6]", "result": "9.49% and 6.84%"},
      {"measurement": "Population Healthy Nuclei (%)", "setting": "[6]", "result": "83.54% and 87.37%"},
      {"measurement": "Population Hoechst High Intensity Objects (%)", "setting": "[6]", "result": 0, "unit": "%"},
      {"measurement": "Population Membrane Permeable-Phenotype (%)", "setting": "[6]", "result": "1.52% and 1.81%"},
      {"measurement": "Population Mitotic Cells (%)", "setting": "[6]", "result": "72.73% and 81.82%"},
      {"measurement": "Population Normal (%)", "setting": "[6]", "result": 100, "unit": "%"},
      {"measurement": "Population Pyknosed Nuclei (%)", "setting": "[6]", "result": "6.96% and 5.79%"},
      {"measurement": "Population Tubulin-Different-Phenotype (%)", "setting": "[6]", "result": "9.85% and 22.29%"},
      {"measurement": "Total Cell Count", "setting": "[6]", "result": "158 and 190"}
    ]}
  ]
}
